Laboratory results published in ChEMBL document CHEMBL1153575, “Synthesis and in vitro anticancer activity of 2,4-azolidinedione-acetic acids derivatives” (2009).

Key:
Type in all cases: functional
MCF7 = assay: Cytotoxicity against human MCF7 cells assessed as cell growth at 100 uM after 48 hrs by sulforhodamine B assay; details: MCF7, 48 h, read-out: Activity
Method in brief: (§1)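 Primary one-dose screen on a three-line panel (MCF7 breast, NCI-H460 lung, SF-268 CNS) at 10^-4 M. Cells were preincubated 24–48 h before a single addition of the agent, followed by 48 h incubation. Endpoint was SRB protein staining, reported as percent growth versus untreated controls.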

NCI-H460 = assay: Cytotoxicity against human NCI-H460 cells assessed as cell growth at 100 uM after 48 hrs by sulforhodamine B assay; details: NCI-H460, 48 h, read-out: Activity; method in brief: as §1
SF-268 = assay: Cytotoxicity against human SF268 cells assessed as cell growth at 100 uM after 48 hrs by sulforhodamine B assay; details: SF-268, 48 h, read-out: Activity; method in brief: as §1
HL-60(TB) = assay: Growth inhibition of human HL-60(TB) cells after 48 hrs by sulforhodamine B assay; details: HL-60, 48 h
Method in brief: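 Cells inoculated and preincubated 24–48 h in microtiter plates, then exposed continuously for 48 h to five 10-fold dilutions from 10^-4 to 10^-8 M. End point by sulforhodamine B protein staining, read spectrophotometrically against untreated controls and time-zero absorbance. Percent growth computed per concentration; GI50 taken where [(Ti−Tz)/(C−Tz)]×100 = 50, expressed as log molar value.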

CCRF-CEM = assay: Growth inhibition of human CCRF-CEM cells after 48 hrs by sulforhodamine B assay; details: for TGI: read-out: pTGI (converted)
Method in brief: (§2)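 Five-concentration assay in about 60 human tumour lines, using 10-fold dilutions from 10^-4 to 10^-8 M with 48 h continuous exposure and an SRB protein endpoint. Percent growth at each level comes from time-zero, untreated-control and treated absorbances. GI50 is 50% lower net protein increase than control. Values beyond the tested range are given as greater or less than the extreme concentration.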

K562 = assay: Growth inhibition of human K562 cells after 48 hrs by sulforhodamine B assay; details: K562, 48 h; method in brief: as §2
SR = assay: Growth inhibition of human SR cells after 48 hrs by sulforhodamine B assay; method in brief: as §2
MOLT-4 = assay: Growth inhibition of human MOLT4 cells after 48 hrs by sulforhodamine B assay; details: MOLT-4, 48 h; for CC50: read-out: pLC50 (the source's name) (converted); for TGI: read-out: pTGI (converted); method in brief: as §2
HOP-92 = assay: Growth inhibition of human HOP92 cells after 48 hrs by sulforhodamine B assay; details: HOP-92, 48 h; for TGI: read-out: pTGI (converted); method in brief: as §2
MDA-MB-231 = assay: Growth inhibition of human MDA-MB-231 cells after 48 hrs by sulforhodamine B assay; details: MDA-MB-231, 48 h; method in brief: as §2
RPMI-8226 = assay: Growth inhibition of human RPMI8226 cells after 48 hrs by sulforhodamine B assay; details: RPMI-8226, 48 h; method in brief: as §2
ACHN = assay: Growth inhibition of human ACHN cells after 48 hrs by sulforhodamine B assay; method in brief: as §2
[1] = Growth inhibition of human Hs 578T cells after 48 hrs by sulforhodamine B assay; method in brief: as §2
HOP-62 = assay: Growth inhibition of human HOP62 cells after 48 hrs by sulforhodamine B assay; details: HOP-62, 48 h; method in brief: as §2
M14 = assay: Growth inhibition of human M14 cells after 48 hrs by sulforhodamine B assay; details: M14, 48 h; method in brief: as §2
[2] = Growth inhibition of human 786-O cells after 48 hrs by sulforhodamine B assay; details: 786-0, 48 h; method in brief: as §2
SN12C = assay: Growth inhibition of human SN12C cells after 48 hrs by sulforhodamine B assay; method in brief: as §2
A549 = assay: Growth inhibition of human A549 cells after 48 hrs by sulforhodamine B assay; details: A549, 48 h; method in brief: as §2
NCI-H226 = assay: Growth inhibition of human NCI-H226 cells after 48 hrs by sulforhodamine B assay; details: NCI-H226, 48 h; method in brief: as §2
HCT-116 = assay: Growth inhibition of human HCT116 cells after 48 hrs by sulforhodamine B assay; details: HCT-116, 48 h; method in brief: as §2
[3] = read-out: pLC50 (the source's name) (converted)

Compound: O=C(CC1SC(=O)NC1=O)Nc1nccs1 (centres undefined)
- growth at 100 µM (MCF7): 115%
- growth at 100 µM (NCI-H460): 116%
- growth at 100 µM (SF-268): 114%

Compound: O=C(CN1C(=O)N/C(=C\c2ccc(Cl)cc2)C1=O)Nc1ccccc1C(F)(F)F
- GI50 (HL-60(TB)): 0.295 µM
- CC50 (HL-60(TB); [3]): > 100 µM
- TGI (HL-60(TB); read-out: pTGI (converted)): 2 µM
- GI50 (CCRF-CEM): 1.2 µM
- LC50 (CCRF-CEM): > 100 µM
- TGI (CCRF-CEM): > 100 µM
- GI50 (K562): 5.37 µM
- CC50 (K562; [3]): > 100 µM
- TGI (K562; read-out: pTGI): > 100 µM
- GI50 (SR): 0.309 µM
- LC50 (SR): 52.5 µM
- TGI (SR; read-out: pTGI (converted)): 12.6 µM
- GI50 (MOLT-4): 4.57 µM
- CC50 (MOLT-4): 81.3 µM
- TGI (MOLT-4): 24 µM
- GI50 (HOP-92): 18.2 µM
- LC50 (HOP-92): > 100 µM
- TGI (HOP-92): 97.7 µM

Compound: O=C(/C=C1\SC(=O)N(CC(=O)Nc2ccccc2C(F)(F)F)C1=O)Nc1ccc(Cl)cc1
- growth at 100 µM (MCF7): 61%
- growth at 100 µM (NCI-H460): 87%
- growth at 100 µM (SF-268): 86%

Compound: O=C(CN1C(=O)S/C(=C\C=C\c2ccccc2)C1=O)Nc1ccc(Cl)cc1
- growth at 100 µM (MCF7): 92%
- growth at 100 µM (NCI-H460): 108%
- growth at 100 µM (SF-268): 98%

Compound: O=C(/C=C1\SC(=O)N(CC(=O)Nc2ccc(Cl)cc2)C1=O)Nc1ccc(Cl)cc1
- growth at 100 µM (MCF7): 111%
- growth at 100 µM (NCI-H460): 107%
- growth at 100 µM (SF-268): 116%

Compound: O=C(CC1NC(=O)NC1=O)Nc1ccc(Cl)cc1 (centres undefined)
- growth at 100 µM (MCF7): 115%
- growth at 100 µM (NCI-H460): 121%
- growth at 100 µM (SF-268): 114%

Compound: O=C(/C=C1\SC(=O)N(CC(=O)Nc2cccc(C(F)(F)F)c2)C1=O)Nc1ccc(Cl)cc1
- growth at 100 µM (MCF7): 103%
- growth at 100 µM (NCI-H460): 108%
- growth at 100 µM (SF-268): 100%

Compound: O=C(CC1NC(=O)NC1=O)Nc1nccs1 (centres undefined)
- growth at 100 µM (MCF7): 111%
- growth at 100 µM (NCI-H460): 108%
- growth at 100 µM (SF-268): 114%

Compound: O=C(CN1C(=O)N/C(=C/c2ccc(Cl)cc2)C1=O)Nc1cccc(C(F)(F)F)c1
- GI50 (MDA-MB-231): 4.57 µM
- LC50 (MDA-MB-231): > 100 µM
- TGI (MDA-MB-231; read-out: pTGI (converted)): 22.9 µM
- growth at 100 µM (MCF7): 58%
- GI50 (RPMI-8226): 0.01 µM
- LC50 (RPMI-8226): 28.2 µM
- TGI (RPMI-8226; read-out: pTGI (converted)): 6.92 µM
- growth at 100 µM (NCI-H460): 4%
- GI50 (ACHN): 14.5 µM
- CC50 (ACHN; [3]): 56.2 µM
- TGI (ACHN; read-out: pTGI (converted)): 28.8 µM
- GI50 (CCRF-CEM): 13.5 µM
- LC50 (CCRF-CEM): > 100 µM
- TGI (CCRF-CEM): > 100 µM
- GI50 [1]: 10.5 µM
- CC50 [1, 3]: > 100 µM
- TGI ([1]; read-out: pTGI (converted)): 77.6 µM
- growth at 100 µM (SF-268): 100%
- GI50 (HOP-62): 12.6 µM
- LC50 (HOP-62): 69.2 µM
- TGI (HOP-62; read-out: pTGI (converted)): 29.5 µM
- GI50 (M14): 14.5 µM
- CC50 (M14; [3]): > 100 µM
- TGI (M14; read-out: pTGI): > 100 µM
- GI50 [2]: 13.8 µM
- CC50 [2, 3]: 89.1 µM
- TGI ([2]; read-out: pTGI (converted)): 35.5 µM
- GI50 (SN12C): 12 µM
- LC50 (SN12C): 100 µM
- TGI (SN12C; read-out: pTGI (converted)): 34.7 µM
- GI50 (A549): 10.7 µM
- CC50 (A549; [3]): > 100 µM
- TGI (A549; read-out: pTGI): > 100 µM
- GI50 (MOLT-4): 2.51 µM
- CC50 (MOLT-4): > 100 µM
- TGI (MOLT-4): > 100 µM
- GI50 (HOP-92): 5.37 µM
- LC50 (HOP-92): > 100 µM
- TGI (HOP-92): 28.8 µM
- GI50 (NCI-H226): 13.2 µM
- CC50 (NCI-H226; [3]): > 100 µM
- TGI (NCI-H226; read-out: pTGI (converted)): 46.8 µM
- GI50 (HCT-116): 13.8 µM
- LC50 (HCT-116): > 100 µM
- TGI (HCT-116; read-out: pTGI (converted)): 66.1 µM
